The results in this text go back to ChEMBL document CHEMBL4020840, “Synthesis and Biological Evaluation of Selenium-Containing 4-Anilinoquinazoline Derivatives as Novel Antimitotic Agents” (J Med Chem, 2018).

The experiment concerns A549. Kind of experiment: Antitumor activity against human A549 cells xenografted in Balb/c mouse assessed as tumor growth inhibition at 30 mg/kg, ip treated once in 2 days for 10 days relative to control. Format: functional. Particulars: read-out: TGI. In short, it runs like this: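 Male BALB/c nude mice, 5 weeks old, 18−20 g. Right flank injected sc with 0.1 mL of 1 × 10⁷ cells/mL log-phase A549 in FBS-free DMEM. At ~100 mm³, randomised into groups of 5 and dosed ip every 2 days; vehicle controls got equal volume. Tumour volume (0.5 × length × width²) and body weight recorded every 2 days.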
On the technique in general: Xenograft models place foreign cells or tissue in a host animal.

Consider `COc1ccc(/C=C\c2cc(OC)c(OC)c(OC)c2)cc1OP(=O)(O)O` [FOSBRETABULIN], for which the inhibition in vivo at 30 mg/kg turned out to be 56.6%.
